ChEMBL document CHEMBL1128448, “Synthesis and antifungal activity of new azole derivatives containing an N-acylmorpholine ring” (1995)
Converted amounts (≈) assume the structure as drawn.

Assays:
Candida albicans [1] = assay: In vivo evaluation of minimum inhibitory concentration against Candida albicans 406; assay type: functional; settings: Candida albicans; read-out: MIC
How it was run: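 Broth macrodilution MIC following NCCLS M27-P, in RPMI-1640 buffered with 0.165 M MOPS. Fluconazole was dissolved in water and other drugs in DMSO. C. parapsilosis ATCC 22019 served as the reference strain in every run. MIC was the lowest concentration giving turbidity at or below the 80% inhibition standard.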

Pichia kudriavzevii [2] = assay: Evaluation of In vitro antifungal activity against Candida krusei C64 by broth macro dilution method; assay type: functional
How it was run: (§1)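 Yeast MIC and MFC by broth macrodilution per NCCLS M27-P in RPMI-1640 buffered with 0.165 M MOPS. Fluconazole in sterile water, other drugs in DMSO. C. parapsilosis ATCC 22019 is the reference strain in each run. MIC is the lowest concentration with turbidity ≤ the 80% inhibition standard. For MFC, 0.04 mL from clear tubes is plated on Sabouraud agar; MFC is the lowest concentration giving ≤1 colony.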

Candida tropicalis [3] = assay: Evaluation of In vitro antifungal activity against Candida tropicalis 50 by broth macro dilution method; assay type: functional; how it was run: as §1
Candida albicans [4] = assay: Evaluation of In vitro antifungal activity against Candida albicans 76 by broth macro dilution method; assay type: functional; how it was run: as §1
Pichia kudriavzevii [5] = assay: In vitro evaluation of minimum inhibitory concentration against Candida krusei 70; assay type: functional
How it was run: (§2)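 Stocks are 800 μg/mL in 50% ethanol. Each plate gets 10 μL of inoculum at 10^5 cfu/mL. Incubation at 25 °C, 48 h for yeasts and 120 h for dermatophytes and molds. Organisms are ATCC strains or clinical isolates.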

Trichophyton rubrum = assay: In vitro evaluation of minimum inhibitory concentration against Trichophyton rubrum 90; assay type: functional; how it was run: as §2
Mus sp. = assay: In vivo evaluation of % survival rate after peroral administration on 7th day at dose 1 mg/kg; assay type: functional; settings: Mus sp., po
Rattus norvegicus = assay: In vivo evaluation of antifungal activity against vaginal candidosis in rat at dose 0.25 mg/kg on 15th day; assay type: functional
How it was run: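 Groups of 10 female Wistar rats given estradiol 25 mg/kg sc on day -5, infected intravaginally with C. albicans by sterile swab on day 0; infection confirmed on day 3 by swab culture (TSB, then Sabouraud agar). Oral dosing once daily on days 3, 4, 5; vehicle controls. Vaginal swabs cultured on days 10 and 15; read-out % cured (culture-negative).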

Aspergillus flavus = assay: In vitro evaluation of minimum inhibitory concentration against Aspergillus flavus 19; assay type: functional; settings: Aspergillus flavus; read-out: MIC; how it was run: as §2
Nakaseomyces glabratus = assay: Evaluation of In vitro antifungal activity against Torulopsis glabrata 78 by broth macro dilution method; assay type: functional; how it was run: as §1
Candida albicans [6] = assay: Evaluation of In vitro antifungal activity against Candida albicans C56 by broth macro dilution method; assay type: functional; how it was run: as §1
Trichophyton benhamiae = assay: In vitro evaluation of minimum inhibitory concentration against Trichophyton mentagrophytes 23; assay type: functional, Arthroderma benhamiae; settings: Trichophyton benhamiae; read-out: MIC; how it was run: as §2
Candida parapsilosis [7] = assay: Evaluation of In vitro antifungal activity against Candida parapsilosis C74 by broth macro dilution method; assay type: functional; settings: Lodderomyces parapsilosis; how it was run: as §1
[8] = tested on: Meyerozyma guilliermondii; assay: Evaluation of In vitro antifungal activity against Candida guilliermondii 26 by broth macro dilution method; assay type: functional; how it was run: as §1
Candida parapsilosis [9] = assay: Evaluation of In vitro antifungal activity against Candida parapsilosis C292 by broth macro dilution method; assay type: functional; settings: Lodderomyces parapsilosis; how it was run: as §1
Nannizzia gypsea = assay: In vitro evaluation of minimum inhibitory concentration against Microsporum gypseum 22; assay type: functional; how it was run: as §2
Candida albicans [10] = assay: Evaluation of In vitro antifungal activity against Candida albicans 2.01 by broth macro dilution method; assay type: functional; how it was run: as §1
Candida parapsilosis [11] = assay: Evaluation of In vitro antifungal activity against Candida parapsilosis ATCC 141095 by broth macro dilution method; assay type: functional; settings: Lodderomyces parapsilosis; how it was run: as §1
Candida albicans [12] = assay: Evaluation of In vitro antifungal activity against Candida albicans 406 by broth macro dilution method; assay type: functional; how it was run: as §1
Rhodotorula mucilaginosa = assay: In vitro evaluation of minimum inhibitory concentration against Rhodotorula rubra 16; assay type: functional; settings: Rhodotorula mucilaginosa; read-out: MIC; how it was run: as §2
Pichia kudriavzevii [13] = assay: Evaluation of In vitro antifungal activity against Candida krusei 70 by broth macro dilution method; assay type: functional; how it was run: as §1
Cryptococcus neoformans = assay: Evaluation of In vitro antifungal activity against Cryptococcus neoformans 87 by broth macro dilution method; assay type: functional; how it was run: as §1
Candida tropicalis [14] = assay: In vitro evaluation of minimum inhibitory concentration against Candida tropicalis 2.11; assay type: functional; settings: Candida tropicalis; read-out: MIC; how it was run: as §2

C[C@@H](NC(=O)c1ccc(C(F)(F)F)cc1)[C@](O)(Cn1cncn1)c1ccc(F)cc1F
MIC (Candida albicans [1]): 0.15 µg/mL (≈ 0.341 µM)
MFC (Pichia kudriavzevii [2]): 16 µg/mL (≈ 36.3 µM)
MIC (Pichia kudriavzevii [2]): 4 µg/mL (≈ 9.08 µM)
MFC (Candida tropicalis [3]): > 64 µg/mL
MIC (Candida tropicalis [3]): 1 µg/mL (≈ 2.27 µM)
MFC (Candida albicans [4]): > 64 µg/mL
MIC (Candida albicans [4]): < 0.031 µg/mL
MIC (Pichia kudriavzevii [5]): 20 µg/mL (≈ 45.4 µM)
MIC (Trichophyton rubrum): 10 µg/mL (≈ 22.7 µM)
survival at 1 mg/kg (Mus sp.): 100%
Cure rate (Rattus norvegicus): 100%
MIC (Aspergillus flavus): 20 µg/mL (≈ 45.4 µM)
MFC (Nakaseomyces glabratus): > 64 µg/mL
MIC (Nakaseomyces glabratus): 8 µg/mL (≈ 18.2 µM)
MFC (Candida albicans [6]): > 64 µg/mL
MIC (Candida albicans [6]): < 0.031 µg/mL
MIC (Trichophyton benhamiae): 40 µg/mL (≈ 90.8 µM)
MFC (Candida parapsilosis [7]): 0.125 µg/mL (≈ 0.284 µM)
MIC (Candida parapsilosis [7]): ≤ 0.031 µg/mL
MFC [8]: 4 µg/mL (≈ 9.08 µM)
MIC [8]: 0.25 µg/mL (≈ 0.568 µM)
MFC (Candida parapsilosis [9]): 4 µg/mL (≈ 9.08 µM)
MIC (Candida parapsilosis [9]): 0.063 µg/mL (≈ 0.143 µM)
MIC (Nannizzia gypsea): 10 µg/mL (≈ 22.7 µM)
MFC (Candida albicans [10]): > 64 µg/mL
MIC (Candida albicans [10]): 0.125 µg/mL (≈ 0.284 µM)
MFC (Candida parapsilosis [11]): 32 µg/mL (≈ 72.7 µM)
MIC (Candida parapsilosis [11]): 1 µg/mL (≈ 2.27 µM)
MFC (Candida albicans [12]): > 64 µg/mL
MIC (Candida albicans [12]): < 0.031 µg/mL
MIC (Rhodotorula mucilaginosa): 1.25 µg/mL (≈ 2.84 µM)
MFC (Pichia kudriavzevii [13]): 8 µg/mL (≈ 18.2 µM)
MIC (Pichia kudriavzevii [13]): 2 µg/mL (≈ 4.54 µM)
MFC (Cryptococcus neoformans): > 64 µg/mL
MIC (Cryptococcus neoformans): 0.5 µg/mL (≈ 1.14 µM)
MIC (Candida tropicalis [14]): 80 µg/mL (≈ 182 µM)
